The values below come from PubChem BioAssay.

SMILES strings stand for the structures. Calls of active or inactive are those of the source. Unless noted, how the calls were made is not given here.

The nature of assay [1]: Coupled enzyme confirmation of inhibitors against recombinant Mtb PanC (AID 375).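 On inhibition: 0% = full reaction with vehicle and 100% = no enzyme background.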 Conditions: coupled enzyme assay; measured here: coupling enzymes IC50 repeat trials unless noted.
Assay [2] concerns the target Pantothenate synthetase (Mycobacterium tuberculosis (strain ATCC 25618 / H37Rv)) (UniProt P9WIL5). The description is as above. Conditions: coupled enzyme assay; at 10 µM, stronger effect = higher value.
Assay [3] can be described thus: reduced viability of SK-BR-3 breast cancer cells – cell-based, 24 h, human, pilot screen (AID 572;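 active means viability at or below 10% of carrier control in both of two separate runs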;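 further: compound exposure lasted between 18 and 24 h rather than exactly 24 h; 100% = carrier-treated control wells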). The following applies: SK-BR-3 viability, CellTiter-Glo luminescence, at 10 µM, stronger effect = lower value. On the technique in general: ATP-based viability assays read luminescence as a measure of living cells.
Assay [4] is described as follows: HUVEC growth inhibition – cell-based, human, primary screen (AID 575;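 active means viability at or below 30% in both replicate assays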;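 further: 100% = median of untreated cell wells with 0.1% DMSO on each plate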). The following applies: HUVEC proliferation, CellTiter-Glo luminescence, 72 h; at 10 µM; stronger effect = lower value. Summed up:
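system = HUVEC primary cells | amount = 1250 cells/well | buffer or medium = supplemented EBM, 2% fetal bovine serum | dosing = single-point 10 µM, DMSO 0.1% final | times = 72 h compound incubation | detection = CTG luminescence | read-out = % viability relative to median vehicle-well signal on each plate | control set = vehicle and MePR control wells | format = collagen-coated 384-well format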

Assay [5] can be described thus: MRP1 drug-resistance reversers in H69AR cells – cell-based, doxorubicin co-treatment, pilot screen (AID 601;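 active means viability loss from added drug above about 55%, and viability with drug at most 40%, in both replicates, limit read from the data, passing the limit was not always enough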). Conditions: CellTiter-Glo, 72 h, at 10 µM.
Assay [6] can be described thus: yeast transport mutant growth inhibition pilot in 384-well plates, post-Golgi transport modulator project (AID 636; in the data active means inhibition above about 31%). The following applies: absorbance 615 nm, about 18 h, stronger effect = higher value.
A short description of assay [7]: growth suppression of yeast trafficking mutant, preliminary HTS, modulators of trafficking downstream of Golgi apparatus project, 1536-format plate, OD 615 nm (AID 637; in the data active means inhibition above about 30%). Conditions: yeast transport mutant growth, absorbance 615 nm, 18 h; stronger effect = higher value.

Sequence of Pantothenate synthetase (Mycobacterium tuberculosis (strain ATCC 25618 / H37Rv)) (P9WIL5 whole entry, looked up): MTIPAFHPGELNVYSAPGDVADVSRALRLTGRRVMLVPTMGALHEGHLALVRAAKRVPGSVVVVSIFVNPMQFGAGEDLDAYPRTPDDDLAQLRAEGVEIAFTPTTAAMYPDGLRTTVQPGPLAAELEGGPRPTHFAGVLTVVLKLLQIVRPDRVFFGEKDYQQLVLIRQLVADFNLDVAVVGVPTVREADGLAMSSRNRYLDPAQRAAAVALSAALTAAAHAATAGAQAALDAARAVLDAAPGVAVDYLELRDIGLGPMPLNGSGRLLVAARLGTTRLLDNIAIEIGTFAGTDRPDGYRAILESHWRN

Regarding `Cc1cc(NC(=O)c2cc(-c3ccco3)on2)nn1Cc1ccc(Cl)cc1`, in assay [1], the IC50 (as a rule, the concentration that inhibits the measured activity by half) is over 100 µM. In assay [2], the outcome was inactive. On the same counts, the results for `COc1ccc(OC)c(-c2cc(C(=O)Nc3cc(C)n(Cc4ccc(Cl)cc4)n3)no2)c1` are over 100 µM and “inactive”. Consider `O=c1c2ccccc2[se]n1-c1ccccc1`, for which the viability – broadly, a per cent measure of how many cells are alive, often set against a control – in assay [3] was 67% (inactive); in assay [4], 42.1% (inactive); in assay [5] (H69AR cells + 2 uM doxorubicin, measured here: viability with 2 uM doxorubicin, stronger effect = lower value) it was 1.34%; in assay [5] (H69AR cells, compound alone cytotoxicity), 3.73%. In addition, in assay [5] (H69AR cells + 2 uM doxorubicin, stronger effect = higher value), the differential viability (reversal) was 2.39% (inactive). Further, the inhibition (in general, the drop in the measured response relative to a control, in per cent) in assay [6] is 0.65% (inactive); in assay [7], -0.5% (inactive). As for `CC(=O)Nc1nc2c(c3c1c(=O)oc1ccccc13)CC(C)CC2` (stereo not given), the inhibition in assay [2] is 0% (inactive). Still for that read-out and setting: the result for `CC(=O)Nc1cccc(NC(=O)CSc2nnnn2C(C)C)c1` reads 5% (inactive).

Regarding `COc1ccc2[nH]c(=O)c(CNC3CCCCC3)cc2c1`, in assay [2], the inhibition is 0% (inactive). The same measure, in the same setting: the result for `CN(C)c1ccc(NC(=O)CSCc2nc3c(nnn3Cc3ccc(F)cc3)c(=O)[nH]2)cc1` reads 3% (inactive). Same read-out and setting: the result for `CCN1CCN(Cc2nc3c(c(=O)[nH]c(=O)n3C)n2Cc2ccccc2Cl)CC1` reads 2% (inactive); that for `O=C(NCc1cccnc1)/C(=N\O)c1ccccc1`, 0% (inactive). On the same count and under the same terms, for `Cc1cc(/N=C/N(C)C)on1` the value was 0% (inactive).

For `CCOC(=O)c1c(-c2ccc(C)o2)csc1NC(=O)COC(=O)c1cccs1`, in assay [2], the inhibition is 5% (inactive). Regarding `CC(C)c1ccc(C(O)c2cnc(C(C)C)n2C)cc1` (stereo not given), in assay [2], the inhibition is 1% (inactive). Still for that read-out and setting: for `CN(C)C(=O)Oc1ccc[n+](C)c1` the value was 4% (inactive); for `Cc1cc(C)cc(N2C(=O)CC(N3CCOCC3)C2=O)c1` (stereo not given), 0% (inactive). For `O=C(O)CSc1ncn[nH]1`, the inhibition in assay [2] was 0% (inactive). The same measure, in the same setting: for `CCOc1ccc(N(CC)C(=O)COc2cc(=O)n(C)c3ccccc23)cc1` the value was 0% (inactive). On the same count and under the same terms, the result for `Cc1cc(C(=O)CSc2nnc(-c3ccco3)o2)c(C)n1CC1COc2ccccc2O1` (stereo not given) reads 0% (inactive). On the same count and under the same terms, for `Cc1cc(N2CCN(C3CCCC3)CC2)n2c(nc3ccccc32)c1C#N` the value was 0% (inactive); for `Cc1ccc(NC(=O)CC2C(=O)NC3CCCCC3N2C(=O)c2ccc(F)cc2)cc1C` (stereo not given), 4% (inactive). Regarding `Cc1nc2cccc(C(=O)NC3CCCCC3)c2o1`, the inhibition in assay [2] is 0% (inactive). The same measure, in the same setting: the result for `COC(=O)c1[nH]c2ccc(F)cc2c1NS(=O)(=O)c1ccc(OC)cc1OC` reads 14% (inactive); that for `COc1ccccc1OCCCCNCCO`, 0% (inactive).

For `COc1ccc(C2=CC(=O)OC3(CCCCC3)O2)cc1`, the inhibition in assay [2] was 0% (inactive). Still for that read-out and setting: the result for `Cc1ccc(/C=c2\sc3nc(-c4ccccc4Br)nn3c2=O)o1` reads 0% (inactive). Same read-out and setting: for `O=C1CN(Cc2ccccc2)C(=NCc2ccco2)S1` the value was 0% (inactive); for `CCCn1c2ccccc2c2nnc(SCC(=O)Nc3ncccn3)nc21`, 8% (inactive); for `CC(=O)c1cccc(NC(=O)N2CCCC2C(=O)NCc2ccc(C)cc2)c1` (stereo not given), 4% (inactive). On the same count and under the same terms, the result for `NC(=O)C1(N2CCCCC2)CCN(Cc2ccccc2Cl)CC1` reads 0% (inactive). `CCOc1ccc2oc(-c3ccccc3)c(C(=O)N3CCN(CCO)CC3)c2c1`: the inhibition in assay [2] was 0% (inactive). On to `O=C1Nc2ccccc2OC1CC(=O)N1CCCC1` (stereo not given), for which the inhibition in assay [2] was 0% (inactive). Same read-out and setting: for `CC(=O)N1C(=O)C2(Nc3ccccc3N2)c2ccccc21` the value was 1% (inactive). Regarding `CCn1c(=O)cc(SCC(=O)N2CCOCC2)c2ccccc21`, the inhibition in assay [2] is 11% (inactive). On the same count and under the same terms, for `COc1ccc2nc(S(=O)Cc3ncc(C)c(OC)c3C)[nH]c2c1` (stereo not given) the value was 4% (inactive). Turning to `CCOc1ccc(C(=O)CN2CCN(S(=O)(=O)c3ccc(OC)cc3)CC2)cc1`, the inhibition in assay [2] is 1% (inactive). `CCN(CC)CCN1C(=O)C(O)=C(C(=O)c2cccs2)C1c1ccccn1` (stereo not given): the inhibition in assay [2] was 0% (inactive). The same measure, in the same setting: the result for `C#CCN1C(=O)C(O)(CC(=O)c2cc(OC)ccc2OC)c2ccccc21` (stereo not given) reads 6% (inactive); that for `Cc1cccc(N2C(=O)CC(Sc3nc(C)c4c(n3)CCCC4)C2=O)c1` (stereo not given), 0% (inactive); that for `O=C(CSc1nc2ccccc2c(=O)n1CCC(=O)N1CCCCC1)NCc1ccccc1`, 0% (inactive). As for `Cc1cccc(-c2nnc(SCC#N)n2-c2cccc(Cl)c2)c1`, the inhibition in assay [2] was 0% (inactive). The same measure, in the same setting: the result for `Cc1cc(C)cc(C(=O)N2CCC(C(N)=O)CC2)c1` reads 0% (inactive); that for `CS(=O)(=O)c1ccc2nc(NC(=O)c3cccs3)sc2c1`, 0% (inactive); that for `CC(C)(C)NC(=O)NC(=O)COc1ccccc1C#N`, 3% (inactive).

On to `CCOC(=O)N1CCC(NC(=O)CSCc2nc(-c3cccc(OC)c3)oc2C)CC1`, for which the inhibition in assay [2] was 0% (inactive). Still for that read-out and setting: for `CC1CN(c2nc3ccccn3c(=O)c2/C=C(\C#N)S(=O)(=O)c2ccccc2)CC(C)O1` (stereo not given) the value was 5% (inactive). For `O=C(Nc1cc(C(F)(F)F)ccc1Cl)c1cc(C2CC2)on1`, the inhibition in assay [2] is 2% (inactive). On the same count and under the same terms, the result for `O=C(O)c1cccc(NC(=O)C23CC4CC(C2)CC(n2cnc(Cl)n2)(C4)C3)c1` reads 1% (inactive); that for `Cc1cc(OCC(=O)N2CCCC2)cc(C)c1Cl`, 2% (inactive).
